{"source": "paper PMC3778312", "about": "(British Journal of Cancer, 2013)", "assay": "Phase 1 safety monitoring of PX-866 with docetaxel", "assay_type": "in vivo, human", "how_it_was_run": "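Open-label dose escalation in cohorts of 6–9 patients at 4, 6 or 8 mg oral daily test compound plus docetaxel 75 mg m−2 IV every 21 days, with dexamethasone premedication. All patients receiving ≥1 dose had vital signs, labs and exams; AEs were graded by NCI CTCAE v4.02. DLTs included related grade ≥3 events, febrile grade 3/4 neutropenia, platelets <25 000 per μl and ANC <500 per μl for >7 days.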"}
{"smiles": "C=CCN(/C=C1/C(=O)O[C@H](COC)[C@@]2(C)C1=C(O)C(=O)C1=C2[C@H](OC(C)=O)C[C@]2(C)C(=O)CC[C@@H]12)CC=C", "note": "[PX-866]", "values": [{"measurement": "patients requiring PX-866 dose reductions", "setting": "4 out of 43, all in the 8 mg cohort, vomiting and/or diarrhoea", "result": 9, "unit": "%"}, {"measurement": "Treatment-emergent AE: Alopecia", "setting": "PX-866 4 mg + docetaxel, N=10", "result": "2 (20) N (%)"}, {"measurement": "Treatment-emergent AE: Anaemia", "setting": "PX-866 4 mg + docetaxel, N=10", "result": "2 (20) N (%)"}, {"measurement": "Treatment-emergent AE: Arthralgia", "setting": "PX-866 4 mg + docetaxel, N=10", "result": "0 (0) N (%)"}, {"measurement": "Treatment-emergent AE: Asthenia", "setting": "PX-866 4 mg + docetaxel, N=10", "result": "1 (10) N (%)"}, {"measurement": "Treatment-emergent AE: Bone pain", "setting": "PX-866 4 mg + docetaxel, N=10", "result": "0 (0) N (%)"}, {"measurement": "Treatment-emergent AE: Cough", "setting": "PX-866 4 mg + docetaxel, N=10", "result": "2 (20) N (%)"}, {"measurement": "Treatment-emergent AE: Decreased appetite", "setting": "PX-866 4 mg + docetaxel, N=10", "result": "1 (10) N (%)"}, {"measurement": "Treatment-emergent AE: Dehydration", "setting": "PX-866 4 mg + docetaxel, N=10", "result": "3 (30) N (%)"}, {"measurement": "Treatment-emergent AE: Diarrhoea", "setting": "PX-866 4 mg + docetaxel, N=10", "result": "7 (70) N (%)"}, {"measurement": "Treatment-emergent AE: Dizziness", "setting": "PX-866 4 mg + docetaxel, N=10", "result": "1 (10) N (%)"}, {"measurement": "Treatment-emergent AE: Dysgeusia", "setting": "PX-866 4 mg + docetaxel, N=10", "result": "2 (20) N (%)"}, {"measurement": "Treatment-emergent AE: Epistaxis", "setting": "PX-866 4 mg + docetaxel, N=10", "result": "1 (10) N (%)"}, {"measurement": "Treatment-emergent AE: Fatigue", "setting": "PX-866 4 mg + docetaxel, N=10", "result": "6 (60) N (%)"}, {"measurement": "Treatment-emergent AE: Hypokalemia", "setting": "PX-866 4 mg + docetaxel, N=10", "result": "2 (20) N (%)"}, {"measurement": "Treatment-emergent AE: Nausea", "setting": "PX-866 4 mg + docetaxel, N=10", "result": "5 (50) N (%)"}, {"measurement": "Treatment-emergent AE: Neutropenia", "setting": "PX-866 4 mg + docetaxel, N=10", "result": "6 (60) N (%)"}, {"measurement": "Treatment-emergent AE: Oedema peripheral", "setting": "PX-866 4 mg + docetaxel, N=10", "result": "4 (40) N (%)"}, {"measurement": "Treatment-emergent AE: Oropharyngeal pain", "setting": "PX-866 4 mg + docetaxel, N=10", "result": "1 (10) N (%)"}, {"measurement": "Treatment-emergent AE: Pyrexia", "setting": "PX-866 4 mg + docetaxel, N=10", "result": "1 (10) N (%)"}, {"measurement": "Treatment-emergent AE: Stomatitis", "setting": "PX-866 4 mg + docetaxel, N=10", "result": "1 (10) N (%)"}, {"measurement": "Treatment-emergent AE: Vomiting", "setting": "PX-866 4 mg + docetaxel, N=10", "result": "3 (30) N (%)"}, {"measurement": "Treatment-emergent AEs, frequency by severity: Grade 1", "setting": "PX-866 4 mg + docetaxel, N=10", "result": "32 (56) N (%)"}, {"measurement": "Treatment-emergent AEs, frequency by severity: Grade 2", "setting": "PX-866 4 mg + docetaxel, N=10", "result": "10 (18) N (%)"}, {"measurement": "Treatment-emergent AEs, frequency by severity: Grade 3", "setting": "PX-866 4 mg + docetaxel, N=10", "result": "8 (14) N (%)"}, {"measurement": "Treatment-emergent AEs, frequency by severity: Grade 4", "setting": "PX-866 4 mg + docetaxel, N=10", "result": "7 (12) N (%)"}, {"measurement": "Treatment-emergent AEs, frequency by severity: Grade 5", "setting": "PX-866 4 mg + docetaxel, N=10", "result": "0 (0) N (%)"}, {"measurement": "Treatment-emergent AE: Alopecia", "setting": "PX-866 6 mg + docetaxel, N=10", "result": "6 (60) N (%)"}, {"measurement": "Treatment-emergent AE: Anaemia", "setting": "PX-866 6 mg + docetaxel, N=10", "result": "2 (20) N (%)"}, {"measurement": "Treatment-emergent AE: Arthralgia", "setting": "PX-866 6 mg + docetaxel, N=10", "result": "2 (20) N (%)"}, {"measurement": "Treatment-emergent AE: Asthenia", "setting": "PX-866 6 mg + docetaxel, N=10", "result": "4 (40) N (%)"}, {"measurement": "Treatment-emergent AE: Bone pain", "setting": "PX-866 6 mg + docetaxel, N=10", "result": "4 (40) N (%)"}, {"measurement": "Treatment-emergent AE: Constipation", "setting": "PX-866 6 mg + docetaxel, N=10", "result": "3 (30) N (%)"}, {"measurement": "Treatment-emergent AE: Cough", "setting": "PX-866 6 mg + docetaxel, N=10", "result": "5 (50) N (%)"}, {"measurement": "Treatment-emergent AE: Decreased appetite", "setting": "PX-866 6 mg + docetaxel, N=10", "result": "4 (40) N (%)"}, {"measurement": "Treatment-emergent AE: Dehydration", "setting": "PX-866 6 mg + docetaxel, N=10", "result": "1 (10) N (%)"}, {"measurement": "Treatment-emergent AE: Diarrhoea", "setting": "PX-866 6 mg + docetaxel, N=10", "result": "8 (80) N (%)"}, {"measurement": "Treatment-emergent AE: Dizziness", "setting": "PX-866 6 mg + docetaxel, N=10", "result": "2 (20) N (%)"}, {"measurement": "Treatment-emergent AE: Dysgeusia", "setting": "PX-866 6 mg + docetaxel, N=10", "result": "3 (30) N (%)"}, {"measurement": "Treatment-emergent AE: Epistaxis", "setting": "PX-866 6 mg + docetaxel, N=10", "result": "2 (20) N (%)"}, {"measurement": "Treatment-emergent AE: Fatigue", "setting": "PX-866 6 mg + docetaxel, N=10", "result": "7 (70) N (%)"}, {"measurement": "Treatment-emergent AE: Hypokalemia", "setting": "PX-866 6 mg + docetaxel, N=10", "result": "1 (10) N (%)"}, {"measurement": "Treatment-emergent AE: Nausea", "setting": "PX-866 6 mg + docetaxel, N=10", "result": "4 (40) N (%)"}, {"measurement": "Treatment-emergent AE: Neutropenia", "setting": "PX-866 6 mg + docetaxel, N=10", "result": "5 (50) N (%)"}, {"measurement": "Treatment-emergent AE: Oedema peripheral", "setting": "PX-866 6 mg + docetaxel, N=10", "result": "6 (60) N (%)"}, {"measurement": "Treatment-emergent AE: Oropharyngeal pain", "setting": "PX-866 6 mg + docetaxel, N=10", "result": "1 (10) N (%)"}, {"measurement": "Treatment-emergent AE: Pyrexia", "setting": "PX-866 6 mg + docetaxel, N=10", "result": "4 (40) N (%)"}, {"measurement": "Treatment-emergent AE: Stomatitis", "setting": "PX-866 6 mg + docetaxel, N=10", "result": "4 (40) N (%)"}, {"measurement": "Treatment-emergent AE: Vomiting", "setting": "PX-866 6 mg + docetaxel, N=10", "result": "5 (50) N (%)"}, {"measurement": "Treatment-emergent AEs, frequency by severity: Grade 1", "setting": "PX-866 6 mg + docetaxel, N=10", "result": "36 (49) N (%)"}, {"measurement": "Treatment-emergent AEs, frequency by severity: Grade 2", "setting": "PX-866 6 mg + docetaxel, N=10", "result": "30 (41) N (%)"}, {"measurement": "Treatment-emergent AEs, frequency by severity: Grade 3", "setting": "PX-866 6 mg + docetaxel, N=10", "result": "5 (7) N (%)"}, {"measurement": "Treatment-emergent AEs, frequency by severity: Grade 4", "setting": "PX-866 6 mg + docetaxel, N=10", "result": "3 (4) N (%)"}, {"measurement": "Treatment-emergent AEs, frequency by severity: Grade 5", "setting": "PX-866 6 mg + docetaxel, N=10", "result": "0 (0) N (%)"}, {"measurement": "Treatment-emergent AE: Alopecia", "setting": "PX-866 8 mg + docetaxel, N=23", "result": "4 (17) N (%)"}, {"measurement": "Treatment-emergent AE: Anaemia", "setting": "PX-866 8 mg + docetaxel, N=23", "result": "9 (39) N (%)"}, {"measurement": "Treatment-emergent AE: Arthralgia", "setting": "PX-866 8 mg + docetaxel, N=23", "result": "5 (22) N (%)"}, {"measurement": "Treatment-emergent AE: Asthenia", "setting": "PX-866 8 mg + docetaxel, N=23", "result": "6 (26) N (%)"}, {"measurement": "Treatment-emergent AE: Bone pain", "setting": "PX-866 8 mg + docetaxel, N=23", "result": "5 (22) N (%)"}, {"measurement": "Treatment-emergent AE: Constipation", "setting": "PX-866 8 mg + docetaxel, N=23", "result": "8 (35) N (%)"}, {"measurement": "Treatment-emergent AE: Cough", "setting": "PX-866 8 mg + docetaxel, N=23", "result": "3 (13) N (%)"}, {"measurement": "Treatment-emergent AE: Decreased appetite", "setting": "PX-866 8 mg + docetaxel, N=23", "result": "10 (44) N (%)"}, {"measurement": "Treatment-emergent AE: Dehydration", "setting": "PX-866 8 mg + docetaxel, N=23", "result": "11 (48) N (%)"}, {"measurement": "Treatment-emergent AE: Diarrhoea", "setting": "PX-866 8 mg + docetaxel, N=23", "result": "18 (78) N (%)"}, {"measurement": "Treatment-emergent AE: Dizziness", "setting": "PX-866 8 mg + docetaxel, N=23", "result": "4 (17) N (%)"}, {"measurement": "Treatment-emergent AE: Dysgeusia", "setting": "PX-866 8 mg + docetaxel, N=23", "result": "3 (13) N (%)"}, {"measurement": "Treatment-emergent AE: Epistaxis", "setting": "PX-866 8 mg + docetaxel, N=23", "result": "4 (17) N (%)"}, {"measurement": "Treatment-emergent AE: Fatigue", "setting": "PX-866 8 mg + docetaxel, N=23", "result": "13 (57) N (%)"}, {"measurement": "Treatment-emergent AE: Hypokalemia", "setting": "PX-866 8 mg + docetaxel, N=23", "result": "6 (26) N (%)"}, {"measurement": "Treatment-emergent AE: Nausea", "setting": "PX-866 8 mg + docetaxel, N=23", "result": "16 (70) N (%)"}]}
